≈ marks a conversion by molar mass, not a printed value.

This test concerns Staphylococcus aureus. As to the kind of experiment: In vitro antibacterial activity for minimum inhibition concentration (MIC) required to inhibit growth of Staphylococcus aureus. The test is classed as functional. In outline: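 Broth microdilution in brain/heart infusion broth, inoculated with a standardized suspension to a final 10^5 viable cells/mL. Incubation 20 h at 37 °C. MIC read as the lowest concentration preventing visible growth.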
In turn, `CSC1OC(C(NC(=O)[C@@H]2C[C@H](C(C)(C)C)CCN2)C(C)Cl)C(O)C(O)C1O` (stereo partly drawn) displayed an MIC of 2 µg/mL (≈ 4.56 µM).

Consider `CC[C@H]1CCN(CCO)[C@@H](C(=O)NC(C(C)Cl)C2OC(SC)C(O)C(O)C2O)C1` (stereo partly drawn), for which the MIC was > 160 µg/mL.

`CCC[C@@H]1CCN[C@H](C(=O)NC(C(C)Cl)C2OC(SC)C(O)C(O)C2O)C1` (stereo partly drawn) had an MIC of 0.5 µg/mL (≈ 1.18 µM).

Regarding `CSC1OC(C(NC(=O)[C@@H]2CCCCN2C)C(C)Cl)C(O)C(O)C1O` (stereo partly drawn), the MIC is 3.9 µg/mL (≈ 9.83 µM). Against the preceding molecule, the MIC is about 7.8-fold higher.

In the case of `CS[C@H]1O[C@H](C(NC(=O)C2CCNCC2)C(C)Cl)[C@H](O)[C@H](O)[C@H]1O` (stereo partly drawn), the MIC is > 80 µg/mL.

With `CSC1OC(C(NC(=O)[C@@H]2NCCC[C@@H]2C)C(C)Cl)C(O)C(O)C1O` (stereo partly drawn), the MIC is 25 µg/mL (≈ 63 µM).

The molecule `CSC1OC(C(NC(=O)[C@H]2CC3CCN2CC3)C(C)Cl)C(O)C(O)C1O` (stereo partly drawn) gave an MIC of 50 µg/mL (≈ 122 µM).

Regarding `CCc1ccnc(C(=O)NC(C(C)Cl)C2OC(SC)C(O)C(O)C2O)c1` (stereo not drawn), inhibition of growth (MIC) required 1000 µg/mL (≈ 2470 µM).

On to `CSC1OC(C(NC(=O)c2cccnc2)C(C)Cl)C(O)C(O)C1O` (stereo not drawn), for which the MIC is > 100 µg/mL.

In the case of `CSC1OC(C(NC(=O)[C@@H]2CCN2)C(C)Cl)C(O)C(O)C1O` (stereo partly drawn), the MIC came out at 25 µg/mL (≈ 70.5 µM).

Molecule `CCCCCC[C@H]1CCN[C@@H](C(=O)NC(C(C)Cl)C2OC(SC)C(O)C(O)C2O)C1` (stereo partly drawn) displayed an MIC of 0.5 µg/mL (≈ 1.07 µM).

Regarding `CSC1OC(C(NC(=O)[C@@H]2CC3CCN2CC3)C(C)Cl)C(O)C(O)C1O` (stereo partly drawn), the MIC is > 100 µg/mL.

`CCCC[C@@H]1CCN(CCO)[C@H](C(=O)NC(C(C)Cl)C2OC(SC)C(O)C(O)C2O)C1` (stereo partly drawn) gave an MIC of 0.16 µg/mL (≈ 0.331 µM).

Turning to `CSC1OC(C(NC(=O)[C@H]2CCCCN2)C(C)Cl)C(O)C(O)C1O` (stereo partly drawn), the MIC was determined as 25 µg/mL (≈ 65.3 µM). This MIC is about 160-fold higher than that of the molecule before.

Molecule `CC[C@@H]1CCN(C)[C@H](C(=O)NC(C(C)Cl)C2OC(SC)C(O)C(O)C2O)C1` (stereo partly drawn) showed an MIC of 0.2 µg/mL (≈ 0.471 µM).

Regarding `CSC1OC(C(NC(=O)c2cccc(C)n2)C(C)Cl)C(O)C(O)C1O` (stereo not drawn), the MIC was > 25 µg/mL.

On to `CSC1OC(C(NC(=O)c2cc(C(C)(C)C)ccn2)C(C)Cl)C(O)C(O)C1O` (stereo not drawn), for which the MIC is > 100 µg/mL.

`CSC1OC(C(NC(=O)[C@H]2CCCNC2)C(C)Cl)C(O)C(O)C1O` (stereo partly drawn): the MIC is > 80 µg/mL.

`CC[C@H]1CC[C@@H](C(=O)NC(C(C)Cl)C2OC(SC)C(O)C(O)C2O)NC1` (stereo partly drawn) registered an MIC of 2 µg/mL (≈ 4.87 µM).

On to `CSC1OC(C(NC(=O)c2ncccc2C)C(C)Cl)C(O)C(O)C1O` (stereo not drawn), for which the MIC is > 100 µg/mL.

`CCCCCCCC[C@@H]1CCN[C@H](C(=O)NC(C(C)Cl)C2OC(SC)C(O)C(O)C2O)C1` (stereo partly drawn) gave an MIC of 0.3 µg/mL (≈ 0.606 µM).

As to `CSC1OC(C(NC(=O)[C@H]2CCC[C@@H](C)N2)C(C)Cl)C(O)C(O)C1O` (stereo partly drawn), the MIC is > 25 µg/mL.

`CCCC[C@@H]1CCN[C@H](C(=O)NC(C(C)Cl)C2OC(SC)C(O)C(O)C2O)C1` (stereo partly drawn): the MIC is 0.06 µg/mL (≈ 0.137 µM).

Regarding `CCc1cccc(C(=O)NC(C(C)Cl)C2OC(SC)C(O)C(O)C2O)n1` (stereo not drawn), the MIC was > 25 µg/mL.

For the molecule `CC[C@@H]1CCC[C@H](C(=O)NC(C(C)Cl)C2OC(SC)C(O)C(O)C2O)N1` (stereo partly drawn), the MIC is > 25 µg/mL.

Take `CCCCCC[C@@H]1CCN[C@H](C(=O)NC(C(C)Cl)C2OC(SC)C(O)C(O)C2O)C1` (stereo partly drawn): the MIC amounted to 0.03 µg/mL (≈ 0.0642 µM).

As to `CCC[C@H]1CCN[C@@H](C(=O)NC(C(C)Cl)C2OC(SC)C(O)C(O)C2O)C1` (stereo partly drawn), the MIC is > 25 µg/mL.

Molecule `CSC1OC(C(NC(=O)[C@@H]2CCCCCN2)C(C)Cl)C(O)C(O)C1O` (stereo partly drawn) yielded an MIC of 1.56 µg/mL (≈ 3.93 µM).

As to `CSC1OC(C(NC(=O)[C@H]2CCCCN2C)C(C)Cl)C(O)C(O)C1O` (stereo partly drawn), the MIC is > 100 µg/mL.

Regarding `CCCCCC[C@@H]1CCN(C)[C@H](C(=O)NC(C(C)Cl)C2OC(SC)C(O)C(O)C2O)C1` (stereo partly drawn), the minimum inhibitory concentration (MIC) was determined as 0.3 µg/mL (≈ 0.624 µM).

On to `CSC1OC(C(NC(=O)[C@H]2NCCCC2C)C(C)Cl)C(O)C(O)C1O` (stereo partly drawn), for which the MIC is 12.5 µg/mL (≈ 31.5 µM).

Turning to `CC[C@H]1CCN[C@@H](C(=O)N[C@@H]([C@H]2O[C@H](SC)[C@H](O)[C@@H](O)[C@H]2O)[C@H](C)Cl)C1`, the MIC is 250 µg/mL (≈ 608 µM).

In the case of `CCc1ccc(C(=O)NC(C(C)Cl)C2OC(SC)C(O)C(O)C2O)nc1` (stereo not drawn), the MIC was 62.5 µg/mL (≈ 154 µM). Against the preceding molecule, the MIC is about 4-fold lower.

Molecule `CCCC[C@H]1CCN[C@@H](C(=O)NC(C(C)Cl)C2OC(SC)C(O)C(O)C2O)C1` (stereo partly drawn) returned an MIC of 31.2 µg/mL (≈ 71.1 µM).

Regarding `CCCc1ccnc(C(=O)NC(C(C)Cl)C2OC(SC)C(O)C(O)C2O)c1` (stereo not drawn), the MIC is > 100 µg/mL.

Molecule `CCCCCCc1ccnc(C(=O)NC(C(C)Cl)C2OC(SC)C(O)C(O)C2O)c1` (stereo not drawn) came in with an MIC of 50 µg/mL (≈ 108 µM).

Regarding `CCCCCCCCc1ccnc(C(=O)NC(C(C)Cl)C2OC(SC)C(O)C(O)C2O)c1` (stereo not drawn), the MIC is > 10 µg/mL.

Take `CSC1OC(C(NC(=O)[C@@H]2CCC[C@H](C)N2)C(C)Cl)C(O)C(O)C1O` (stereo partly drawn): the MIC is > 25 µg/mL.

The molecule `CC[C@@H]1CCN(CCO)[C@H](C(=O)NC(C(C)Cl)C2OC(SC)C(O)C(O)C2O)C1` (stereo partly drawn) registered an MIC of 2.5 µg/mL (≈ 5.49 µM).

The molecule `CSC1OC(C(NC(=O)[C@@H]2CCCCN2)C(C)Cl)C(O)C(O)C1O` (stereo partly drawn) displayed an MIC of 3.9 µg/mL (≈ 10.2 µM).

For `CC[C@H]1CCN(C)[C@@H](C(=O)NC(C(C)Cl)C2OC(SC)C(O)C(O)C2O)C1` (stereo partly drawn), the MIC is > 100 µg/mL.

Take `CSC1OC(C(NC(=O)[C@H]2CCCCCN2)C(C)Cl)C(O)C(O)C1O` (stereo partly drawn): the MIC is > 100 µg/mL.

`CSC1OC(C(NC(=O)c2ccccn2)C(C)Cl)C(O)C(O)C1O` (stereo not drawn) displayed an MIC of 62.5 µg/mL (≈ 166 µM).

For the molecule `CC[C@H]1CCC[C@@H](C(=O)NC(C(C)Cl)C2OC(SC)C(O)C(O)C2O)N1` (stereo partly drawn), the MIC was > 25 µg/mL.

`CSC1OC(C(NC(=O)[C@H]2C[C@@H](C(C)(C)C)CCN2)C(C)Cl)C(O)C(O)C1O` (stereo partly drawn): the MIC is > 25 µg/mL.

Regarding `CSC1OC(C(NC(=O)[C@@H]2CCCNC2)C(C)Cl)C(O)C(O)C1O` (stereo partly drawn), the MIC is > 80 µg/mL.

Consider `CSC1OC(C(NC(=O)c2ccncc2)C(C)Cl)C(O)C(O)C1O` (stereo not drawn), for which the MIC is > 1000 µg/mL.

Regarding `CC[C@@H]1CC[C@H](C(=O)NC(C(C)Cl)C2OC(SC)C(O)C(O)C2O)NC1` (stereo partly drawn), the MIC is 2.5 µg/mL (≈ 6.08 µM).

Values taken from ChEMBL document CHEMBL1122773 (1984).
